Bioassay records from PubChem.
E coli WT exp – E. coli BW25113 growth inhibition, expanded screen; OD600 absorbance; growth inhibition, % at 100 µM; actives 0.15% (n = 98,000);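 active means growth inhibition above about 50% at one test dose, limit read from the data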;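 further: growth measured after 20 h incubation at 37 °C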
PostGolgi ctrl – growth of the yeast control strain, post-Golgi counter-screen; efflux-deficient yeast background strain, growth absorbance A615, 16 h; inhibition, % at 10 µM; actives 5% (n = 98,000); AID 738
Ecoli tolC – blocks growth of E. coli BW25113 tolC mutant. AID 573. actives 2.2% (n = 65,000). growth inhibition, % at 10 µM (by protocol). OD615;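 active means growth inhibition at or above a cutoff equal to the mean over every tested compound plus 3 SD, cut at about 60% in these data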;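 further: growth measured after 20 h incubation at 37 °C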
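test system = E. coli BW25113 ΔtolC::kan bacteria | medium = LB with kanamycin 50 µg/mL | signal = OD at 615 nm | schedule = 37 °C, 20 h exposure | evaluation = % inhibition of E. coli growth | compound dosing = one dose of 10 µM final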
PostGolgi yeast – growth inhibition of a yeast mutant, post-Golgi transport screen | AID 739 | actives 0.9% (n = 98,000) | post-Golgi transport phenotypic cell assay | inhibition, % at 10 µM;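 further: yeast cells grown in 1536-well plates; yeast grown about 18 h at 30C before absorbance read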
Numbers without * were called inactive; . = no result shown. Hits are enriched below; roughly 6.3% of the tested compounds scored in any of these assays. Unless noted, no stated cut-off is given here; in the data, active means inhibition above about 30%; inactive means the rest.

SMILES	E coli WT exp	PostGolgi ctrl	Ecoli tolC	PostGolgi yeast
CCN(Cc1ccccc1)C(c1ccncc1)c1nnnn1C(C)(C)C (stereo unspecified)	-1.0	39.6*	12.7	13.6
O=C(c1ccccc1Oc1ccccc1)N1CCN(c2ccccc2F)CC1	-5.0	32.7*	.	-2.4
CCS(=O)(=O)N1CCC(C(=O)N2CCOCC2)CC1	1.0	2.8	-18.8	-4.5
CC(=O)OC1c2ccccc2C(=O)N1Cc1ccccc1Cl (stereo unspecified)	8.0	10.0	8.4	3.8
O=C(O)CCNc1cc2ccccc2cc1C(=O)O	3.0	-8.1	4.3	-4.9
O=C(CSc1nc(-c2ccc(F)cc2)cs1)N1CCc2ccccc21	-12.0	-6.2	.	-1.2
Cn1c(=O)n(CCc2ccccc2)c(=O)c2c1ncn2Cc1ccccc1	1.0	38.2*	18.4	-5.3
O=C(Cc1cccc2ccccc12)N1CCCc2ccccc21	12.0	12.8	.	0.8
O=C(COc1c(F)c(F)c(C(F)(F)F)c(F)c1F)Nc1ccc(N2CCOCC2)c(Cl)c1	-21.0	13.8	100.0*	-2.1
CC(C)C(c1nnnn1CCc1ccccc1)N1CCOCC1 (stereo unspecified)	8.0	-3.8	-10.4	10.7
COc1cc(C)nc(Oc2ccc(OCCOc3ccc(C)cc3)nn2)n1	14.0	18.9	-5.7	-7.7
COC(=O)C1=C(C)N=c2s/c(=C/c3cccs3)c(=O)n2C1c1cccs1 (stereo unspecified)	-12.0	2.0	-12.8	7.5
Cc1ccccc1N1CCN(C(=O)c2ccccc2NC(=O)C2CC=CCC2C(=O)O)CC1 (stereo unspecified)	-2.0	-2.9	.	-2.5
Cc1ccc(NC(=O)NCc2ccc3c(c2)OCO3)cc1	5.0	13.5	.	-4.7
CCCCn1c(NC(=O)c2ccccc2Cl)c(C#N)c2nc3ccccc3nc21	-6.0	18.5	99.0*	33.4*
CCN(CCNC(=O)C1CCN(Cc2nc(-c3cccc(Cl)c3)oc2C)CC1)c1ccccc1	9.0	25.0	65.0*	-0.6
C=CCc1ccccc1OCC(O)CN1CCN(C(=O)OCC)CC1 (stereo unspecified)	-3.0	-2.1	-3.5	-9.6
COc1ccc(-c2nc(-c3ccccc3)c(-c3cc([N+](=O)[O-])ccc3C)[nH]2)cc1O	-7.0	31.4*	.	20.0
Cc1nn2c(N3CCN(C(=O)c4ccco4)CC3)cc(C(C)(C)C)nc2c1-c1ccccc1	1.0	90.7*	10.9	9.7
Cc1cccc(CN(CC(=O)N/N=C/c2cccs2)S(=O)(=O)c2ccc(Cl)cc2)c1	-7.0	11.9	.	-4.7
Cc1cc(-c2ccccc2)nc(N(C)NC(=O)c2c(F)cccc2F)c1S(C)(=O)=O	-11.0	30.3*	.	4.2
CCOc1ccc2nc(NC(=O)CCC(=O)c3cccs3)sc2c1	-1.0	5.0	.	-23.1
COc1ccc(C2CC(=O)C(C=NCCN3CCOCC3)=C(O)C2)cc1 (stereo unspecified)	-3.0	-0.4	2.0	1.1
O=C1c2[nH]nc(-c3ccccc3O)c2C(c2cccc(Cl)c2)N1CC1CCCO1 (stereo unspecified)	6.0	3.1	88.0*	-6.1
O=S(=O)(NCC1CCCO1)c1ccc2c(c1)OCCO2 (stereo unspecified)	13.0	-3.2	-3.5	1.6
SMILES	E coli WT exp	PostGolgi ctrl	Ecoli tolC	PostGolgi yeast
CCCCCc1c(C)nc(NCc2ccccc2)[nH]c1=O	-10.0	39.3*	30.5	10.7
CCOCCCNc1nc2c(c(=O)n(C)c(=O)n2C)n1CCCc1ccccc1	-1.0	32.9*	1.4	-11.9
COc1ccccc1N1CCN(C(=O)Nc2cccc(Cl)c2)CC1	2.0	11.4	.	12.4
Cc1cc(C)c(NC(=O)CN(C2CCCCC2)C2CCCCC2)c(C)c1	0.0	52.8*	.	31.8*
NC(N)=N/N=C/c1ccc(OCc2ccccc2Cl)cc1	99.0*	36.2*	.	10.9
COc1ccc(C2C(C(=O)NCCN(C)C)c3ccccc3C(=O)N2C)cc1OC (stereo unspecified)	0.0	-5.3	-9.8	-3.4
COC(=O)CC/C(O)=C1/C(=N)CC(C)(C)CC1=O	1.0	1.7	.	21.9
CCN(C(=O)Cc1c(C(=O)O)[nH]c2ccccc12)c1cc(OC)ccc1OC	0.0	-1.4	0.5	-3.5
O=C1c2[nH]nc(-c3ccccc3O)c2C(c2ccc(F)cc2)N1Cc1ccco1 (stereo unspecified)	0.0	14.7	100.0*	-2.5
NC(N)=N/N=C/c1ccccc1	-9.0	-6.4	.	-10.5
CC(=O)c1cccc(NC(=O)CN(c2ccc(C)cc2)S(=O)(=O)c2cccc3nonc23)c1	-5.0	34.4*	15.9	-3.9
Cc1cc(N)n(-c2nc(-c3cccnc3)nc3ccccc23)n1	-10.0	12.5	-10.9	-3.7
Brc1ccccc1-c1nnc2sc(Cc3ccccc3)nn12	-1.0	25.1	45.0	8.5
COc1ccccc1-n1c(SCC(=O)Nc2ccccc2C)nc(O)cc1=O	-2.0	36.8*	-6.3	8.0
CCOCCCNC(=O)C1CCN(C(=O)N(C)C)CC1	1.0	-3.3	-21.8	43.4*
O=C(CN1CCN(c2ncc(C(F)(F)F)cc2Cl)CC1)NCCNc1ncc(C(F)(F)F)cc1Cl	5.0	84.7*	.	-1.6
O=C(Nc1nc(SCc2ccc(F)cc2)ns1)c1ccco1	.	.	81.0*	.
COc1ccc(CC(=O)Nc2c3c(nn2-c2cccc(Cl)c2)CS(=O)(=O)C3)cc1	-3.0	34.2*	-5.0	-2.2
Cc1ccc(S(=O)(=O)N2CCCC(C(=O)N3CCCc4ccccc43)C2)cc1 (stereo unspecified)	-8.0	20.1	.	0.3
Cc1cc(C)n(-c2nc(NCCCO)c3c4c(sc3n2)CCCC4)n1	11.0	35.3*	9.4	16.3
O=C1CCCc2ccccc2N1Cc1cccc(Cl)c1	9.0	26.5	.	15.7
COc1ccccc1NC(=O)CN1CCN(CC(=O)Nc2ccc(Cl)c(C(F)(F)F)c2)CC1	-2.0	82.1*	26.3	-1.8
O=C(/C=C/c1ccccc1)CC(O)(c1ccccc1)C(F)(F)F (stereo unspecified)	8.0	70.5*	.	5.6
CCC(=O)Nc1c(C#N)c2nc3ccccc3nc2n1-c1ccccc1C	-17.0	6.3	25.9	3.4
O=C(CCSc1nnc(-c2ccncc2)o1)Nc1ccc(F)cc1	6.0	89.2*	-6.2	92.8*
SMILES	E coli WT exp	PostGolgi ctrl	Ecoli tolC	PostGolgi yeast
Clc1ccc(/C=N/c2c(-c3ccc(Cl)cc3)nc3n2CCS3)cc1	-2.0	6.6	.	7.2
Cc1cccc2cc(CN(C(=O)c3cnccn3)C3CCCCC3)c(Cl)nc12	-6.0	33.0*	.	-4.4
Cc1cc(C)cc(OCCCOc2cccc3cccnc23)c1	2.0	62.4*	.	-3.6
O=C(O)c1ccc2cccc(Cl)c2c1O	0.0	5.6	30.2	-1.6
O=C1CCCCCN1CSc1nc2ccccc2s1	2.0	45.8*	4.4	-5.7
O=C(NC1=NCCS1)c1sc2ccccc2c1Cl	-1.0	12.1	.	5.5
O=C(COc1ccc2ccccc2c1Br)N1CCN(c2ccccn2)CC1	-15.0	36.7*	92.7*	-14.3
CCCN(CCC)S(=O)(=O)c1ccc(C(=O)Nc2nnc(CSC)o2)cc1	6.0	12.0	98.8*	12.2
Cc1ccc(Cn2c(SCC(C)C)nc3c2c(=O)n(C)c(=O)n3C)cc1	-11.0	29.5	92.4*	34.5*
CSC1=C(C#N)C(c2ccccc2Cl)C2=C(N1)c1ccccc1C2=O (stereo unspecified)	-5.0	3.5	.	0.3
Cn1ncc(C#N)c1/N=C/N(Cc1ccccc1)Cc1ccccc1	-4.0	35.2*	99.2*	1.7
